Results collected from several papers.
Lines come from different studies, so protocols differ. Values after ≈ are worked out from the molar mass of the structure shown.

| SMILES | target or system | test | test system | setting | endpoint | value |
| --- | --- | --- | --- | --- | --- | --- |
| Cc1c(Cl)c(=O)oc2cc(OCCCC[Se]C#N)ccc12 | MIA PaCa-2 | cell growth or viability, SRB | – | – | GI50 | 13 µM |
| O=c1c2ccccc2[se]n1-c1ccccc1 | Zika virus | viral replication | – | 48 h | IC50 | 7.4 µM |
| N#C[Se]CCCCOc1ccc2c(-c3ccccc3)cc(=O)oc2c1 | T47D | cell growth or viability, SRB | – | – | GI50 | 26 µM |
| C#CCCC1(CCC(=O)NCc2cc(=O)c(O)c(CNC(=O)CCCCCC)n2C)N=N1 | Pseudomonas aeruginosa | microbial growth | PAO1 | – | IC50 | > 100 µM |
| Cc1cc(=O)oc2cc(OCCCC[Se]C#N)ccc12 | T47D | cell growth or viability, SRB | – | – | GI50 | 2.2 µM |
| N.N.[Cl][Pt][Cl] | SU-DHL-2 | cell growth or viability, ATP luminescence | – | 72 h | IC50 | 0.56 µM |
| C[C@@H](N)[C@H](O)CCCCCCCC(=O)CCCCCCCCCCCCCC[C@@H](O[C@@H]1O[C@H](CO)[C@H](O)[C@H](O)[C@H]1O)[C@@H](C)N | Pseudomonas aeruginosa | microbial growth, resazurin | ATCC27853 | 50 µM | inhibition | 99% |
| C#CCCCCC(=O)NCc1cc(=O)c(O)c(CNC(=O)CCCCCC)n1C | Pseudomonas aeruginosa | microbial growth | PAO1 | – | IC50 | > 100 µM |
| NCC[C@H](O)C(=O)N[C@@H]1C[C@H](N)[C@@H](O[C@H]2O[C@H](CN)[C@@H](O)[C@H](O)[C@H]2O)[C@H](O)[C@H]1O[C@H]1O[C@H](CO)[C@@H](O)[C@H](N)[C@H]1O | Mycobacteroides abscessus | microbial growth, broth dilution | – | – | MIC90 | 3.4 µg/mL (≈ 5.81 µM) |
| C#CCCCCCC(=O)NCc1c(O)c(=O)cc(C)n1C | Pseudomonas aeruginosa | microbial growth | PAO1 | – | IC50 | > 100 µM |
| O=[N+]([O-])c1ccc(NCCCCN=C=S)c2nonc12 | T47D | cell growth or viability, MTT | – | 24 h | IC50 | 2.8 µM |
| C[C@@H]1C[C@@H]([C@H](O)CC2CC(=O)NC(=O)C2)C(=O)[C@@H](C)C1 | Pseudomonas aeruginosa | microbial growth, broth dilution | ATCC27 ATCC27853 | – | MIC | 16 µg/mL (≈ 56.9 µM) |
| NNC(=O)c1ccncc1 | Mycobacteroides abscessus | microbial growth, broth dilution | – | – | MIC90 | > 500 µg/mL |
